This note sets out measurements from ChEMBL document CHEMBL1134978, “Novel 2,5-dideoxystreptamine derivatives targeting the ribosomal decoding site RNA” (Bioorg Med Chem Lett, 2002).

As usually defined, the IC50 is the point on the concentration scale where inhibition reaches its midpoint.

The structures appear in SMILES notation.

The target in the test is Nucleic Acid. Description: In vitro inhibition of decoding site of bacterial rRNA (within the 30S ribosomal subunit) encoding luciferase reporter in transcription-translation assay. In kind it is functional, Bacteria. Put shortly: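 Coupled transcription–translation in bacterial S30 extract. Compounds were preincubated with the extract, then NTPs, amino acids and a plasmid encoding firefly luciferase were added, and plates were incubated 20 min at 25 °C. After chilling on ice, luciferin substrate was added for 15 min at room temperature and luminescence was read. Doses spanned 1 mM to 100 nM with six replicates per concentration. IC50 came from a variable-slope fit of light units vs log(c).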
`NC1CC(N)C(C(=O)N2CCNCC2)CC1O` (configuration not stated) had an IC50 of more than 1000 µM.

`NC1CC(N)C(C(=O)NCCCN2CCCC2=O)CC1O` (configuration not stated): the IC50 was more than 1000 µM.

Turning to `N#Cc1cccc(NC(=O)C2CC(O)C(N)CC2N)c1` (configuration not stated), it took 450 µM to reach half-maximal inhibition (IC50).

Compound `NC1CC(N)C(C(=O)NCCN2CCOCC2)CC1O` (configuration not stated) returned an IC50 of more than 1000 µM.

For the compound `NC(=O)C1CC(O)C(N)CC1N` (configuration not stated), the IC50 is more than 1000 µM.

`NC1CC(N)C(C(=O)Nc2ccc(-c3cnco3)cc2)CC1O` (configuration not stated): inhibition was half-maximal at 59 µM (IC50).

Turning to `N[C@@H]1C[C@H](N)[C@@H](O)[C@H](O)[C@H]1O`, the IC50 was more than 1000 µM.

`NC1CC(N)C(C(=O)N2CCC3(CC2)OCCO3)CC1O` (configuration not stated) gave an IC50 of more than 1000 µM.

`NC1CC(N)C(C(=O)Nc2ccc(-n3ccnc3)cc2)CC1O` (configuration not stated): half-maximal inhibition (IC50) was put at 290 µM.

As to `NC(=O)[C@H]1CCCN1C(=O)C1CC(O)C(N)CC1N` (some centres not stated), the IC50 is more than 1000 µM.

`NC1CC(N)C(C(=O)N2CCN(C3=NCCCN3)CC2)CC1O` (configuration not stated) came in with a half-maximal inhibitory concentration (IC50) of more than 1000 µM.

In turn, `NC1CC(N)C(OC2OC(CO)C(O)C(O)C2N)C(O)C1O` (configuration not stated) had an IC50 of 3.9 µM.
